STAT3 act – activators of IL-6 induced STAT3 signaling. AID 871. U3A cells, IL-6 STAT3-luciferase reporter, luminescence; 100% = signal with IL-6 EC80 alone. 190,000 tested, 0.91% active. activation (% of control), % at 5.6 µM;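 active = activation above the screen-wide mean of compound activation plus 3 SD, cut at about 130% in these data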;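 also: 0% = background luminescence of wells with medium and substrate only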
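Material: human STAT1-deficient U3A cells with stable STAT3-luciferase reporter / Probe or stimulus: IL-6 stimulus at 33 ng/mL final / Schedule: 1 h compound pre-exposure, 6 h IL-6 stimulation, 37 °C / Technique: luminescence / Read-out basis: percent of IL-6-only median luminescence / Control set: IL-6-only high control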
STAT1 act – STAT1 signaling activation. 200,000 tested, 2.6% active. activation (% of control), % at 5.5 µM. AID 932. NIH 3T3 STAT1-luciferase reporter, IFN-gamma, luminescence; 100% = IFN-gamma alone, no compound;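 active = activation above the screen-wide mean activation plus 3 SD, cut at about 130% in these data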;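 also: raw ratio to IFN-gamma control signal so 100% means no change and 0% no light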
STAT3 inh – STAT3 signaling inhibition. U3A cells, IL-6 STAT3-luciferase reporter, luminescence; host cell line lacks STAT1. inhibition, % at 5.5 µM. 190,000 tested, 0.89% active. AID 862;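 active = inhibition above the mean inhibition across all screened compounds plus 3 SD, cut at about 44% in these data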;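 also: 0% = DMSO only wells and 100% = 100 µM nifuroxazide control wells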
NF-kB neuron act – NF-kB expression increase, human neuronal cells; 190,000 tested, 1.6% active; fold change at 12.5 µM; AID 1239; NF-kB reporter expression; stronger effect = higher value; in the data active = fold change above about 3.3
APP 5'UTR act – activates APP 5'UTR luciferase reporter; SH-SY5Y APP 5'UTR luciferase reporter, luminescence; zero percent = DMSO vehicle wells; activation, % at 2 µM; 190,000 tested, 1% active;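 active = activation above a set limit, based on mean plus 3 SD of controls, cut at about 140% in these data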
STAT1 blocker – inhibitors of IFN-gamma induced STAT1 signaling. 200,000 tested, 0.35% active. NIH 3T3 STAT1-luciferase reporter, luminescence. inhibition, % at 5.5 µM. AID 920;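 active = inhibition above a set limit, the mean inhibition across all tested compounds plus 3 SD, cut at about 34% in these data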;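 also: 0% = IFN-gamma with DMSO and 100% = IFN-gamma with 300 µM nifuroxazide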
An asterisk follows results filed as active. Shown are actives, neighbours in structure and some others; about 5.1% of the full set was active somewhere.

SMILES	STAT3 act	STAT1 act	STAT3 inh	NF-kB neuron act	APP 5'UTR act	STAT1 blocker
COC(=O)CCn1[nH]c(=O)c2ccccc2c1=O	100	97	0	1	-4	3
Fc1ccc(Nc2ccc(-c3ccc(F)cc3)nn2)cc1	98	139*	10	2.7	81	-45
Cc1cc(Br)ccc1OCC(=O)N1CCCCCC1	106	94	-6	1.1	12	6
CCc1nnc(NC(=O)Nc2ccccc2OC)s1	94	120	12	1.9	53	-22
CCc1ccc(C(=O)Nc2cc(C)ccc2F)s1	106	132*	-8	1.9	40	-34
CCC(=O)NC(=S)Nc1ccc2oc(-c3ccc(OC)cc3)nc2c1	98	125	10	1.8	137*	-29
Cc1ccc(-n2nc3ccc(N)cc3n2)cc1	102	150*	1	2.7	7	-52
CC(=O)c1ccc(Cc2ccc(C(C)=O)cc2)cc1	97	101	12	1.2	-18	-1
CCc1ccc(CN(C)C(=O)CCc2nnc(CCc3cccc(OC)c3)o2)nc1	97	95	9	1	1	6
COc1ccc(Cl)cc1NC(=O)C1CCCO1 (stereo not drawn)	97	100	7	1.1	-12	1
CC(=O)/C(=N/Nc1ccc(C)cc1)Sc1nnc(CCc2ccccc2)n1-c1ccccc1	99	100	-1	4.4*	-1	2
Cc1csc2nc(CSc3nc4ccccc4o3)c(Br)n12	84	146*	21	2.8	132	-49
O=[N+]([O-])c1cccc2ccc(/C=C/c3ccc(Cl)cc3)nc12	115	113	-24	2	23	-14
N#C/C(=C/c1ccc(N2CCCCC2)o1)c1cccc(F)c1	136*	145*	-34	1.9	-7	-49
O=C(Nc1ccc(-c2ccccc2)cc1)c1ccco1	111	102	1	0.98	-1	-2
CCCc1cc(C(=O)NCc2ccc(OC)cc2)no1	109	112	-6	1.5	14	-13
CC(C)(C)NC(=O)C(c1ccc(O)cc1)N(C(=O)Cn1nnc(-c2ccc(F)cc2)n1)c1ccccc1F (stereo not drawn)	106	114	-5	0.91	-7	-14
CC(C)NC(=O)c1cc(-c2ccco2)on1	103	117	-1	1.5	35	-18
O=C(NNc1ccc([N+](=O)[O-])cc1)C12CC3CC(CC(C3)C1)C2	106	104	4	1.1	14	-4
C=CCNC(=O)c1ccc(-c2nc(-c3ccccc3)cs2)cc1	99	146*	12	2.1	57	-51
O=C(Nc1ccccc1C(=O)NCc1cccnc1)c1ccc(Cl)cc1Cl	102	92	-4	1.1	29	8
CC(OC(=O)CCc1nc2ccccc2c(=O)[nH]1)C(=O)c1ccc(C(C)(C)C)cc1 (stereo not drawn)	98	108	3	5.8*	20	-9
CCn1nc2cc(C(=O)NCCc3cccs3)ccc2c1OC	103	133*	4	4*	131	-37
Cc1cccnc1NCc1ccc(O)c2ncccc12	99	96	6	8.6*	-6	5
Cc1cc(NCCO)c2ccccc2n1	99	89	2	1.1	10	12
CC(/C=C/c1ccco1)=N\NC(=O)CNc1cccc(C)c1	98	93	8	1.1	2	6
O=C(Nc1ccccc1)Nc1ccc(Br)cc1F	89	130*	12	1.8	81	-33
COc1ccc2c(c1OC)C(=O)N(c1ccccn1)C2	95	149*	8	2.5	111	-53
COC(=O)C1=C(NC(=O)c2ccc(C)c(C)c2)CCS1	134*	102	-32	1.3	12	-2
